Laboratory results as given in ChEMBL document CHEMBL4513216, “Probing the Open Global Health Chemical Diversity Library for Multistage-Active Starting Points for Next-Generation Antimalarials” (ACS Infect Dis, 2020).

Assay: Toxicity liver stage against HepG2, at 10uM
Assay type: cell-based
Parameters: test concentration 10 uM, cell line HepG2-A16-CD81EGFP
Conditions: human, HepG2-A16-CD81EGFP cells; read-out: INHIBITION
Outline: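 Uninfected HepG2-A16-CD81EGFP cells, 3 × 10^3 per well, 1536-well, plated on prespotted compound at 10 μM final, parasite-free screening media added to match infected plates; puromycin 10 μM positive, DMSO 0.5% negative; run in parallel with 48 h PbLuc assay at 37 °C, 5% CO2; viability by CellTiter-Glo luminescence, normalized to controls.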

Row | SMILES | cytotoxicity at 10 µM
1 | COC(=O)c1cnc2c(c(C)nn2C)c1OC | 0.822%
2 | C/N=C1/c2cc3cc(OC)ccc3n2CCN1Cc1ccccc1 | 69.7%
3 | COc1ccccc1OCCNc1snc(Cl)c1C#N | 20.5%
4 | NC(=O)c1cccc2nc([C@H]3CCN(Cc4ccccn4)C3)[nH]c12 | 4.32%
5 | CCCc1nc2c(c(C)c(C)n2Cc2ccccn2)c(N)c1CC | 23.3%
6 | Cc1nccn1CC1CCN(C(=O)c2ccccc2)CC1 | -4.17%
7 | O=C(Nc1cnccn1)[C@H]1COC[C@H]2CN(c3ncc(F)cn3)C[C@H]21 | -0.695%
8 | COCC(=O)N1CCC2(CC1)COc1ccccc1S(=O)(=O)N(C)C2 | 9.7%
9 | c1cnc(N2CCC3(COCc4cnc(N5CCOCC5)nc43)C2)nc1 (centres undefined) | -1.72%
10 | CC(C)CNC(=O)CC1(Cn2cnnn2)CCCCC1 | 11.1%
11 | Cc1c(C)n(-c2ccccn2)c2nc3c(c(N)c12)CCCC3 | 7.18%
12 | CCCc1nc(N2CCCC(C)C2)c2c(n1)c(C)nn2CC (centres undefined) | 15.6%
13 | Cc1cccc2c1cnn2CCCNC(=O)C1CC1 | 5.01%
14 | COc1ccc(CNC(Cc2ccsc2)c2ccc(C)cn2)c(OC)c1 (centres undefined) | 6.36%
15 | CCc1nccn1-c1nccnc1C1CCN(C(=O)COC)CC1 | -19.7%
16 | O=C(Cc1ccsc1)N1CCCC(c2n[nH]c3ncccc23)C1 (centres undefined) | -6.8%
17 | CNc1cc(C)nc(C2CN(Cc3cc[nH]n3)CCO2)c1 (centres undefined) | -9.09%
18 | N#CC(NC(=O)CCCOc1cccnc1)c1ccc(F)cc1F (centres undefined) | 8.23%
19 | CCc1ccc(C(=O)Nc2ccc3c(c2)N(C)CCN(C)C3)o1 | -7.69%
20 | Cc1ccc(-c2nc(CC(=O)NCC(C)N3CCOCC3)cs2)o1 (centres undefined) | -47.5%
21 | CCOCCN1CCN(CCc2ccc3c(c2)CCO3)CC1 | 4.1%
22 | CCC(CC)(CNC(=O)OC(C)(C)C)NC(=O)c1cnccn1 | -8.56%

Row | SMILES | cytotoxicity at 10 µM
23 | O=C(c1cccnc1O)N1CCOC(c2ccc(Cl)cc2)C1 (centres undefined) | 2.6%
24 | c1ccc2oc(N3CCn4c(nnc4C4CC4)C3)nc2c1 | 7.41%
25 | CS(=O)(=O)c1ccccc1N[C@@H]1c2ccccc2C[C@@H]1O | -40.5%
26 | CCCS(=O)(=O)N1CCC(c2ccc(OC)cc2)CC1 | 2.02%
27 | Cc1cnn(CC2CCN(CC(O)Cn3cccn3)CC2)c1 (centres undefined) | -1.66%
28 | CC(C)C(C)N(C)Cc1nnc(-c2ccco2)o1 (centres undefined) | 2.65%
29 | CCc1nc2c(s1)C(N(C)C(=O)c1csnn1)CCC2 (centres undefined) | -3.71%
30 | Cc1cc(C)c(CCNC(=O)CN2CCCN(C(N)=O)CC2)c(C)c1 | -0.819%
31 | COc1ccc(CNC(=O)N2CCOCC2C2CC2)cc1C (centres undefined) | 10.4%
32 | Cc1cccc(-c2ccc(C(=O)NCCN3CCOCC3)c(=O)[nH]2)c1 | -5.88%
33 | CN(C(=O)CN1CCCC1Cc1ccccc1)c1ccccc1 (centres undefined) | 17.8%
34 | O=C(CCn1cccn1)NCC(c1cccs1)N1CCCC1 (centres undefined) | 7.02%
35 | CC(C)c1noc(CN2CCC(c3nc4cc(Cl)ccc4o3)CC2)n1 | 1.81%
36 | O=C(CSc1ccc2c(c1)OCCO2)NS(=O)(=O)c1ccccc1F | 1.98%
37 | Cc1ccc(C)c(S(=O)(=O)NC(=O)c2cccc3c2OCCO3)c1 | -4.77%
38 | Cc1cc(Cl)ccc1S(=O)(=O)NCC(C)N1CCN(C)CC1 (centres undefined) | 8.35%
39 | CC(C)Cc1noc(CN2CCCN(C(=O)c3cccc(Cl)c3)CC2)n1 | -2.34%
40 | Cc1cc(N2CCC(N(C)C(=O)c3sccc3C)CC2)nc(C)n1 | 25.9%
41 | c1cncc(CNc2cccc(OCCN3CCCCC3)c2)c1 | -0.589%
42 | COc1ccc(NC(=O)CSC(F)(F)F)cn1 | -96.6%
43 | O=C(CCN1C(=O)CCC1=O)Nc1ccc(Cl)cc1 | -2.79%
44 | CCS(=O)(=O)NC(CCSC)C(=O)Nc1cc(F)ccc1C (centres undefined) | 6.29%

Row | SMILES | cytotoxicity at 10 µM
45 | COC(=O)c1cccc(C(=O)N2CCN(C(=O)N(C)C)CC2(C)C)c1 | 11.9%
46 | Cc1csc(CCCNc2ccc(S(N)(=O)=O)cc2C#N)n1 | -49%
47 | CCn1cc(C2CCN(Cc3ccnc(N(C)C)c3)CC2)cn1 | 11%
48 | Cc1cnn(CCCNC(=O)NC(C)C(=O)Nc2ccccc2)c1 (centres undefined) | 7.04%
49 | CN(CCNS(C)(=O)=O)C(=O)c1ccc(Cl)c(Cl)c1 | -52.4%
50 | CN(Cc1cccc(OC(F)(F)F)c1)C(=O)c1cnsn1 | 0.963%
51 | Cc1nsc(N2CCN(C(=O)Nc3cccc(F)c3)CC2)n1 | -18.3%
52 | CN1CCCc2cc(NC(=O)N3CCOC(C(N)=O)C3)ccc21 (centres undefined) | 0.602%
53 | CNC(=O)CN1CCOCC2(C1)CN(Cc1csnn1)CCO2 (centres undefined) | -89.3%
54 | Cc1cccc(CO[C@@H]2CC[C@H]3[C@H]2OCCN3Cc2ccoc2)n1 | -109%
55 | Cc1cnc(N2CCC(c3ccncc3)CC2)nc1-c1ccnn1C | 28.7%
56 | Cc1ccccc1CC1(CO)CCCN(c2ncncc2C(C)C)C1 (centres undefined) | -22.2%
57 | CCC1CN(C(=O)c2ccc(O)cn2)CCC(=O)N1Cc1ccccc1 (centres undefined) | 8.5%
58 | CNc1nc(N2CCN(CC=C(C)C)C(CCO)C2)nc2c1CCC2 (centres undefined) | -0.6%
59 | CCNC(=O)[C@@H]1C[C@H](N)CN1Cc1ccc(Sc2ccc(C)cc2)o1 | -48.3%
60 | O=C1N(CC2CCCCC2)CCCC1(O)CN1CCc2[nH]ncc2C1 (centres undefined) | -5.84%
61 | Cc1nnsc1CN1CC[C@@](O)(C2CCC2)[C@H](C)C1 | 11.8%
62 | Cc1ccc(C(=O)NCCC2CN(C3CCCC3)CCO2)c(C)c1 (centres undefined) | -3.76%
63 | NC(=O)c1ccc(CN2C(=O)C3(CCNCC3)Nc3ccccc32)cc1 | -6.38%
64 | O=S(=O)(N[C@H]1CC[C@H]1NC1Cc2ccccc2C1)c1cccnc1 | 1.24%
65 | O=C(NCCN1CCCC1)Nc1cc(C(=O)N2CCOCC2)ccc1Cl | -44.2%
66 | NC(=O)CCC1CCCN(Cc2cnc(N3CCCCC3)nc2)C1 (centres undefined) | -11.1%

Row | SMILES | cytotoxicity at 10 µM
67 | CC(C)Cc1cc(CNC(=O)c2ccccc2C2CCNC2)no1 (centres undefined) | -45.5%
68 | COc1cc(C)ccc1OCc1nc(C(=O)N2CCCO2)co1 | -45.9%
69 | Cc1cnc(C)c(N2CCCC(CO)(Cc3ccccc3C)C2)n1 (centres undefined) | -17.2%
70 | Cc1nccn1CC1CCCN(Cc2ccc(-c3cccnc3)cc2)C1 (centres undefined) | 2.97%
71 | O=C(CC1COCCN1S(=O)(=O)c1ccccc1)NCc1ccccn1 (centres undefined) | 4.48%
72 | Cc1n[nH]c(CN2CCN(c3ncnc4scc(C)c34)CC2)c1Cl | 58.4%
73 | CCc1nc2c(NCC3COc4cc(OC)ccc4C3)ncnc2o1 (centres undefined) | 40.9%
74 | N#CC1CCCN(c2ncnc3c2CCN(Cc2ccccc2)CC3)C1 (centres undefined) | -3.64%
75 | COc1ccc(C(C)NC(=O)C2CCN(S(C)(=O)=O)CC2)cc1C (centres undefined) | -7.5%
76 | CS(=O)(=O)c1ccc(NC(=O)N2C[C@H](O)[C@@H](N3CCOCC3)C2)cc1 | -46%
77 | O=C(NCc1nc(NC2CCCC2)c2cc(Cl)ccc2n1)c1cncs1 | 4.15%
78 | Cc1nc2c(NCC(C)N(C)c3ccccc3)ncnc2o1 (centres undefined) | 4.73%
79 | CN(Cc1nc2ccsc2c(=O)[nH]1)C[C@@H]1CCCN2CCCC[C@H]12 | -7.33%
80 | CC(C)c1cc(C(=O)N(C)Cc2cccc3ncccc23)n(C)n1 | 12.3%
81 | N#Cc1cc(F)ccc1CN1CCCC1Cn1cccn1 (centres undefined) | 2.01%
82 | COC(=O)c1ccc(N2CCN(C(=O)c3cnc(C)cn3)C(C)C2)cc1 (centres undefined) | 3.09%
83 | Cc1cnn(CCNCC(O)COc2ccc(Cl)cc2Cl)c1 (centres undefined) | -1.76%
84 | CC(C)c1n[nH]c(C(=O)Nc2ccccn2)c1Br | -31.7%
85 | Cc1cccc(NC2CCN(C(=O)Nc3ccc(F)c(F)c3)CC2)n1 | 9.59%
86 | CCNc1cc2c(nn1)CCN(C(=O)c1cc3cc(C)ccc3o1)C2 | -18.7%
87 | Cc1ccc(-c2nc(CCNC(=O)NC3CCC(O)CC3)co2)cc1 (centres undefined) | -2.3%
88 | CCn1c(C)cc(C(=O)N2CCc3nnc(N)cc3C2)c1C | -12.2%

Row | SMILES | cytotoxicity at 10 µM
89 | CC(=O)Nc1nc(C(=O)N2CCCC(n3cncn3)C2)cs1 (centres undefined) | -2.02%
90 | Cc1cccc(C2(CNC(=O)CCNS(C)(=O)=O)CCCC2)c1 | -5.92%
91 | Cc1nc(Nc2ncc(C)s2)cc(C2CCCN2)n1 (centres undefined) | 82%
92 | Cc1nc(CN2C[C@@H]3CCCO[C@@H]3[C@H](N(C)C(C)C)C2)cs1 | 6.86%
93 | Cc1cccc(CN2CCC3(CC2)CN(c2cnn(C)c2)C(=O)CO3)n1 | 3.94%
94 | N#Cc1ccc(N2CCC3(CCC(=O)N3CCN3CCCC3)CC2)nc1 | -114%
95 | Cc1ccccc1C(=O)N1C[C@@H]2CCN(c3cccnc3)C[C@@H]2C1 | -76.3%
96 | CCCN1CCCn2c(nc(CNC(=O)c3nccn3C)cc2=O)C1 | 9.73%
97 | COc1cc(N2CCC3(CC2)CCN(c2cccnc2)C3=O)ncn1 | -116%
98 | CS(=O)(=O)N1CCC2(CC1)CC(NCc1ccco1)c1ccccc12 (centres undefined) | -110%
99 | c1cnc(N2CCOCC3(CCCN(Cc4cccs4)C3)C2)nc1 (centres undefined) | -68.3%
100 | Cn1cc(N2C[C@@H]3CN(CC4CCOCC4)C[C@@H]3C2=O)cn1 | 11.1%
101 | Cc1noc(C)c1CN1CCc2ncnc(-c3ccoc3)c2CC1 | -92%
102 | CN1C[C@H]2N(c3ncccn3)CCC[C@@]2(C(=O)NCC2CC2)C1 | -103%
103 | CCOCC1CN(Cc2cnn(C)c2)Cc2nn(CC3CC3)cc21 (centres undefined) | -75.9%
104 | Cc1noc(C)c1CN1CCOCC12CCN(c1nccs1)CC2 | -104%
105 | O=C1COC2(CCN(Cc3cccs3)CC2)CN1c1cncnc1 | -124%
106 | CS(=O)(=O)NC[C@]12COC[C@H]1CN(CC1CCC1)C2 | -110%
107 | Cc1ccc2c(c1)CN(C(=O)c1cnc(C)cn1)C(CN(C)C)CO2 (centres undefined) | -22.3%
108 | Fc1ccc(CN2CCO[C@H]3[C@H](OCC4CCCC4)CC[C@@H]32)cc1 | 37.9%
109 | O=c1c(=CS(=O)(=O)Nc2ccc(Br)cc2)[nH]c(=O)n2cccc12 | -9.95%
